Data set [1] deals with Pseudomonas aeruginosa. The data set can be described thus: Potency index, ratio of nitazoxanide MIC to test compound MIC for antibacterial activity against Pseudomonas aeruginosa ATCC 27853. It counts as functional.
The test system of data set [2] is Staphylococcus aureus. The data set can be described thus: Antibacterial activity against Staphylococcus aureus ATCC 6538 by broth microdilution method. The data set is classed as functional. A digest of the protocol:
(§1)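 CLSI broth microdilution on wild-type strains. E. coli ATCC 8739, P. aeruginosa ATCC 27853 and K. pneumoniae ATCC 10031 served as Gram-negatives. S. aureus ATCC 6538 and E. faecalis ATCC 19433 served as Gram-positives. H. pylori ATCC 700392 was tested as the […]. Ciprofloxacin was the reference drug. MIC is given in μM as the mean of three experiments.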

The subject of data set [3] is Staphylococcus aureus. The data set can be described thus: Potency index, ratio of nitazoxanide MIC to test compound MIC for antibacterial activity against Staphylococcus aureus ATCC 6538. The data set is classed as functional.
In a further data set the test system is Helicobacter pylori. The data set can be described thus: Antibacterial activity against Helicobacter pylori ATCC 700392 by broth microdilution method. The data set is classed as functional. An outline of the steps: as §1
(Dilution methods test growth across graded concentrations, often in twofold steps.)

Data set [4] has as its system Mycobacterium tuberculosis. Kind of data set: Antimycobacterial activity against Mycobacterium tuberculosis H37Rv incubated for 7 days by alamar blue assay. The data set is classed as functional. The settings on record: 168 h, time 7 day. An outline of the steps:
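Two-fold serial dilutions in 7H9-S, with growth and sterile controls, incubated at 37 °C for 7 days. Alamar Blue then added and incubated overnight. MIC is the lowest concentration preventing the blue-to-pink change. Means of three experiments.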

The subject of data set [5] is Enterococcus faecalis. Kind of data set: Antibacterial activity against Enterococcus faecalis ATCC 19433 by broth microdilution method. It counts as functional. A digest of the protocol:
as §1

Data set [6] relates to Klebsiella pneumoniae. The data set can be described thus: Antibacterial activity against Klebsiella pneumoniae ATCC 10031 by broth microdilution method. The data set is classed as functional. A digest of the protocol:
as §1

Data set [7] deals with Pseudomonas aeruginosa. The data set can be described thus: Antibacterial activity against Pseudomonas aeruginosa ATCC 27853 by broth microdilution method. The data set is classed as functional. An outline of the steps: as §1
Data set [8] has as its system Klebsiella pneumoniae. Kind of data set: Potency index, ratio of nitazoxanide MIC to test compound MIC for antibacterial activity against Klebsiella pneumoniae ATCC 10031. The data set is classed as functional.
Data set [9] relates to Escherichia coli. Kind of data set: Antibacterial activity against Escherichia coli ATCC 8739 by broth microdilution method. The data set is classed as functional. An outline of the steps:
as §1

The subject of data set [10] is Mycobacterium tuberculosis. The data set can be described thus: Potency index, ratio of ethambutol MIC to test compound MIC for antitubercular activity against Mycobacterium tuberculosis H37Rv. It counts as functional.
Data set [11] concerns Enterococcus faecalis. Kind of data set: Potency index, ratio of nitazoxanide MIC to test compound MIC for antibacterial activity against Enterococcus faecalis ATCC 19433. The data set is classed as functional.
A short description of data set [12]: Selectivity index, ratio of cytotoxicity against mouse RAW264.7 cells to MIC for Mycobacterium tuberculosis H37Rv. The data set is classed as toxicity, cell-based. The settings on record: read-out: Selectivity Index. An outline of the steps: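 SI is cytotoxicity divided by the MABA MIC (μg mL⁻¹) against H37Rv. For cytotoxicity, RAW 264.7 cells were grown in RPMI with 10% FBS and penicillin/streptomycin. About 5000 cells per well were seeded on poly-L-lysine plates and held 24 h at 37 °C, 5% CO2. Compounds were added at 25 μg mL⁻¹ for 48 h, then MTT (0.5 mg mL⁻¹) for 3 h. Formazan was read at 595/625 nm and reported as % inhibition.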

Data set [13] has as its system Mycobacterium tuberculosis. Kind of data set: Potency index, ratio of nitazoxanide MIC to test compound MIC for antitubercular activity against Mycobacterium tuberculosis H37Rv. It counts as functional.
The test system of a further data set is RAW264.7. Kind of data set: Cytotoxicity against mouse RAW264.7 cells at 25 ug/ml incubated for 48 hrs by MTT assay. The data set is classed as toxicity, cell-based. The settings on record: raw264.7, 48 h, at 25 µg/mL. An outline of the steps: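 RAW 264.7 mouse macrophages were grown in RPMI with 10% FBS plus penicillin/streptomycin to 80–90% confluency. About 5000 cells/well were seeded on poly-L-lysine-coated plates and held 24 h at 37 °C, 5% CO2. Compound was added at 25 μg mL−1 for 48 h at 37 °C. MTT (0.5 mg mL−1) was added for 3 h, and formazan was read at 595 and 625 nm. Result is % inhibition.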

For data set [14], the system named is Escherichia coli. The data set can be described thus: Potency index, ratio of nitazoxanide MIC to test compound MIC for antibacterial activity against Escherichia coli ATCC 8739. It counts as functional.

These results are taken from ChEMBL document CHEMBL5356992, “New nitazoxanide derivatives: design, synthesis, biological evaluation, and molecular docking studies as antibacterial and antimycobacterial agents” (RSC Med Chem, 2023).

Molecules are shown by their SMILES. Values after ≈ are worked out from the molar mass of the structure shown. A value given as a limit tells only on which side of the number the result lay.

On to `O=C(Nc1ncc([N+](=O)[O-])s1)c1ccc(-n2cc(CN3C(=O)C(=O)c4cc(Br)ccc43)nn2)cc1O`, for which the values for the Ratio with Pseudomonas aeruginosa [1], with Staphylococcus aureus [3] and with Klebsiella pneumoniae [8] were above 50, 25 and “<=20”, respectively. Besides, the MIC – broadly, the least concentration at which growth counts as inhibited – is 0.87 µM (≈ 0.496 µg/mL) in the data set on Staphylococcus aureus [2]; 3.5 µM (≈ 2 µg/mL) in the data set with Helicobacter pylori; above 25 µg/mL in data set [4]; 8.76 µM (≈ 5 µg/mL) in the data set with Enterococcus faecalis [5]; 4.38 µM (≈ 2.5 µg/mL) with Klebsiella pneumoniae [6]; 5.26 µM (≈ 3 µg/mL) with Pseudomonas aeruginosa [7]. This molecule yielded an MIC with Escherichia coli [9] of 21 µM (≈ 12 µg/mL).
On to `CC(=O)Oc1cc(N=[N+]=[N-])ccc1C(=O)Nc1ncc([N+](=O)[O-])s1`, for which the MIC came out at 11.5 µM (≈ 4 µg/mL) in the data set with Staphylococcus aureus [2]; 11.5 µM (≈ 4 µg/mL) in the data set with Helicobacter pylori; 1.56 µg/mL (≈ 4.48 µM) in data set [4]; 2.15 µM (≈ 0.749 µg/mL) against Enterococcus faecalis [5]; 34.5 µM (≈ 12 µg/mL) in the data set on Klebsiella pneumoniae [6]; 91.9 µM (≈ 32 µg/mL) in the data set on Pseudomonas aeruginosa [7]. Moreover, in the data set on Escherichia coli [9], the MIC stood at 8.61 µM (≈ 3 µg/mL). For the same molecule, the Ratio in data set [10] was determined as 1.7; in the data set with Enterococcus faecalis [11], 25; in data set [13], 5. The selectivity ratio in data set [12] was 16. Besides, the Cell growth inhibition in the data set on RAW264.7 turned out to be 17.54%.
On to `Cc1ccc2c(c1)C(=O)C(=O)N2Cc1cn(-c2ccc(C(=O)Nc3ncc([N+](=O)[O-])s3)c(O)c2)nn1`, for which the Ratio is on record as 20 in the data set with Escherichia coli [14], 25 in the data set on Enterococcus faecalis [11] and “<=20” in the data set with Klebsiella pneumoniae [8]. The MIC against Staphylococcus aureus [2] is 506 µM (≈ 256 µg/mL); in the data set with Helicobacter pylori, 2.96 µM (≈ 1.5 µg/mL); in data set [4], above 25 µg/mL; in the data set with Enterococcus faecalis [5], 5.93 µM (≈ 3 µg/mL); in the data set with Klebsiella pneumoniae [6], 3.95 µM (≈ 2 µg/mL); in the data set with Pseudomonas aeruginosa [7] it was 7.91 µM (≈ 4 µg/mL). In the data set on Escherichia coli [9], this molecule gave an MIC of 1.48 µM (≈ 0.748 µg/mL).
